Measured values: publication PMC2901243 (Nuclear medicine and biology, 2010)

Target: SSTR2 (Rattus norvegicus, UniProt P30680)
Assay type: binding
Settings: Re-cyclized analogues, in vitro, AR42J cells
Method in brief: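 Trypsinized rat AR42J pancreatic carcinoma cells, 2 × 10⁶/well in RPMI 1640, were incubated 2 h at 37 °C (5% CO₂) with HPLC-purified ¹¹¹In-DOTA-TIDE (0.2 μCi/well) and test compound at 10⁻⁴ to 10⁻¹³ M, in triplicate. Cells were pelleted, washed three times with 4 °C medium, and counted for γ radioactivity. IC₅₀ was taken from sigmoidal fits of % bound tracer vs log concentration.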

SSTR2, sequence (P30680 whole entry): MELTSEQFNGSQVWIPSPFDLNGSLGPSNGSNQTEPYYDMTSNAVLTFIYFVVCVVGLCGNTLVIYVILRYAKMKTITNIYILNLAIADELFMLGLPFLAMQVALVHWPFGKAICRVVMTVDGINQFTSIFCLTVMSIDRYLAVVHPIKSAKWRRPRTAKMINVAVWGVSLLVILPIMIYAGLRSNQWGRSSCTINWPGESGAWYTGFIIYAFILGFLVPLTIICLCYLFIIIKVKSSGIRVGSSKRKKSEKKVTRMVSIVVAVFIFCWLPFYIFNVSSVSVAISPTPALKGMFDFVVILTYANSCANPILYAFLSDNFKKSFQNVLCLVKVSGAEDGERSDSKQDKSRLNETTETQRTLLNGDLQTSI

## Ac-Cys-Cys-Tyr-DTrp-Lys-Thr-Cys-Thr(OH) [analogue 4]
  affinity toward somatostatin subtype 2 receptors (in words): moderate affinity
